From ChEMBL document CHEMBL4312029, “Structure-activity relationship studies and in vitro and in vivo anticancer activity of novel 3-aroyl-1,4-diarylpyrroles against solid tumors and hematological malignancies” (Eur J Med Chem, 2020)

Key:
[1] = test system: T-24; assay: Cytotoxicity against human T24 cells assessed as reduction in cell viability incubated for 48 hrs by MTT assay; assay type: functional, cell-based; settings: T-24, 48 h
[2] = test system: KBM5; assay: Cytotoxicity against human KBM5 cells expressing IM-resistant Bcr/Abl T315I mutant assessed as reduction in cell viability incubated for 48 hrs by MTT assay; assay type: functional, cell-based; settings: KBM5, 48 h
[3] = test system: SW480; assay: Cytotoxicity against human SW480 cells assessed as reduction in cell viability incubated for 48 hrs by MTT assay; assay type: functional, cell-based; settings: for IC50: SW480, 48 h
[4] = test system: KU812 cell line; assay: Cytotoxicity against human KU812 cells expressing IM- sensitive wild type Bcr/Abl assessed as reduction in cell viability incubated for 48 hrs by MTT assay; assay type: functional, cell-based; settings: KU812, 48 h
[5] = test system: HCT-116; assay: Cytotoxicity against human HCT116 cells assessed as reduction in cell viability incubated for 48 hrs by MTT assay; assay type: functional, cell-based; settings: for IC50: HCT-116, 48 h
[6] = test system: HT-29; assay: Cytotoxicity against human HT-29 cells assessed as reduction in cell viability incubated for 48 hrs by MTT assay; assay type: functional, cell-based; settings: for IC50: HT-29, 48 h
[7] = Cytotoxicity against human LAMA84-s cells expressing IM-sensitive wild type Bcr/Abl assessed as reduction in cell viability incubated for 48 hrs by MTT assay; assay type: functional, cell-based
[8] = Cytotoxicity against human SK-N-BE(2)C cells assessed as reduction in cell viability incubated for 48 hrs by MTT assay; assay type: functional, cell-based
In short: (§1)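 Increasing concentrations applied to glioblastoma and neuroblastoma lines to give dose-response viability curves; cytotoxic IC50 from triplicate experiments. Incubation 48 h, except U343MG at 72 h.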

[9] = Cytotoxicity against human SK-N-BE cells assessed as reduction in cell viability incubated for 48 hrs by MTT assay; assay type: functional, cell-based; in short: as §1
[10] = target: Tubulin (Homo sapiens) (UniProt P68371+Q9H4B7+P0DPH7+P68366+Q13509+Q71U36+P04350+Q3ZCM7+P07437+P68363+Q9BQE3+Q6PEY2+Q13885+Q9BVA1+Q9BUF5); assay: Inhibition of [3H]colchicine binding to tubulin (unknown origin) at 5 uM incubated for 10 mins by DEAE-cellulose filter method relative to control; assay type: protein-complex assay
[11] = test system: MCF7; assay: Cytotoxicity against human MCF7 cells assessed as reduction in cell growth incubated for 96 hrs by MTT assay; assay type: functional, cell-based; settings: MCF7, 96 h
In short: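 Growth inhibition of human breast carcinoma cells, reported as IC50; run in duplicate or triplicate.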

[12] = test system: SW-620; assay: Cytotoxicity against human SW620 cells assessed as reduction in cell viability incubated for 48 hrs by MTT assay; assay type: functional, cell-based; settings: for IC50: SW-620, 48 h
[13] = test system: PBMC; assay: Cytotoxicity against human PBMC assessed as cell viability by MTT assay; assay type: cell-based
[14] = organism: Homo sapiens; assay: (§2) Cytotoxicity against human U343MG cells assessed as reduction in cell viability incubated for 72 hrs by MTS assay; assay type: functional, cell-based; in short: as §1
[15] = as §2; assay type: functional, cell-based; settings: U-343MG; in short: as §1
[16] = target: Tubulin; assay: Inhibition of tubulin polymerization (unknown origin) incubated for 15 mins followed by GTP addition and measured for 20 mins by spectrophotometry; assay type: protein-complex assay, Homo sapiens
In short: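 Tubulin assembly assay with tubulin at 10 µM. IC50 for inhibition of polymerization; run in duplicate or triplicate.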

[17] = Cytotoxicity against IM resistant human LAMA84-r cells assessed as reduction in cell viability incubated for 48 hrs by MTT assay; assay type: functional, cell-based
[18] = test system: KBM5; assay: Cytotoxicity against human KBM5 cells expressing IM- sensitive wild type Bcr/Abl assessed as reduction in cell viability incubated for 48 hrs by MTT assay; assay type: functional, cell-based; settings: KBM5, 48 h
[19] = test system: U-87 MG; assay: Cytotoxicity against human U87MG cells assessed as reduction in cell viability incubated for 48 hrs by MTS assay; assay type: functional, cell-based, U-87MG ATCC; settings: for inhibition: U-87MG ATCC; in short: as §1
[20] = test system: T98G; assay: Cytotoxicity against human T98G cells assessed as reduction in cell viability incubated for 48 hrs by MTS assay; assay type: functional, cell-based; in short: as §1

COc1cc(C(=O)c2cn(-c3cccc(N)c3)cc2-c2ccccc2F)cc(OC)c1OC
IC50 [1]: 34 nM | IC50 [2]: 22 nM | inhibition [3]: Dose-dependent effect | IC50 [3]: 162 nM | IC50 [4]: 14 nM | inhibition [5]: Dose-dependent effect | IC50 [5]: 42 nM | inhibition [6]: Dose-dependent effect | IC50 [6]: 56 nM | IC50 [7]: 15 nM | IC50 [8]: 106 nM | IC50 [9]: 244 nM | inhibition [10]: 90% | IC50 [11]: 17 nM | inhibition [12]: Dose-dependent effect | IC50 [12]: 123 nM | Activity [13]: Non-Toxic | inhibition [14]: Dose-dependent effect | Emax [15]: 31% | IC50 [15]: 68.9 to 69 nM | IC50 [16]: 500 nM | IC50 [17]: 14 nM | IC50 [18]: 18 nM | Emax [19]: 22% | IC50 [19]: 61 to 61.4 nM | inhibition [19]: Dose-dependent effect | Emax [20]: 38.4% | IC50 [20]: 54 to 54.4 nM | inhibition [20]: Dose-dependent effect

COc1cc(C(=O)c2cn(-c3ccc(F)cc3)cc2-c2ccc(N)cc2)cc(OC)c1OC
IC50 [1]: 48 nM | IC50 [2]: 26 nM | inhibition [3]: Dose-dependent effect | IC50 [3]: 167 nM | IC50 [4]: 18 nM | inhibition [5]: Dose-dependent effect | IC50 [5]: 36 nM | inhibition [6]: Dose-dependent effect | IC50 [6]: 35 nM | IC50 [7]: 20 nM | IC50 [8]: 178 nM | IC50 [9]: 288 nM | inhibition [10]: 90% | IC50 [11]: 12 nM | inhibition [12]: Dose-dependent effect | IC50 [12]: 47 nM | Activity [13]: Non-Toxic | inhibition [14]: Dose-dependent effect | Emax [15]: 37.1% | IC50 [15]: 20 to 20.1 nM | IC50 [16]: 500 nM | IC50 [17]: 22 nM | IC50 [18]: 25 nM | Emax [19]: 32% | IC50 [19]: 45.8 to 46 nM | inhibition [19]: Dose-dependent effect | Emax [20]: 31% | IC50 [20]: 21.8 to 22 nM | inhibition [20]: Dose-dependent effect

COc1ccccc1-c1cn(-c2ccccc2)cc1C(=O)c1cc(OC)c(OC)c(OC)c1
inhibition [10]: 31% | IC50 [11]: 190 nM | IC50 [16]: 550 nM

COc1cc(C(=O)c2cn(-c3ccc(C)cc3)cc2-c2ccccc2F)cc(OC)c1OC
inhibition [10]: 80% | IC50 [11]: 44 nM | IC50 [16]: 780 nM

COc1cc(C(=O)c2cn(-c3ccc(C)cc3)cc2-c2ccccc2Cl)cc(OC)c1OC
inhibition [10]: 70% | IC50 [11]: 180 nM | IC50 [16]: 480 nM

COc1cc(C(=O)c2cn(-c3ccccc3)cc2-c2cccc([N+](=O)[O-])c2)cc(OC)c1OC
inhibition [10]: 12% | IC50 [11]: 50 nM | IC50 [16]: 940 nM

COc1cc(C(=O)c2cn(-c3ccc(F)cc3)cc2-c2cccc([N+](=O)[O-])c2)cc(OC)c1OC
inhibition [10]: 11% | IC50 [11]: 440 nM | IC50 [16]: > 20000 nM

COc1cc(C(=O)c2cn(-c3cccc(Br)c3)cc2-c2ccccc2)cc(OC)c1OC
inhibition [10]: 23% | IC50 [11]: 78 nM | IC50 [16]: 1900 nM

COc1cc(C(=O)c2cn(-c3ccc(F)cc3)cc2-c2ccccc2F)cc(OC)c1OC
inhibition [10]: 68% | IC50 [11]: 39 nM | IC50 [16]: 660 nM

COc1cc(C(=O)c2cn(-c3cccc(C)c3)cc2-c2ccccc2F)cc(OC)c1OC
inhibition [10]: 57% | IC50 [11]: 190 nM | IC50 [16]: 790 nM

COc1cc(C(=O)c2cn(-c3ccc(F)cc3)cc2-c2ccc([N+](=O)[O-])cc2)cc(OC)c1OC
inhibition [10]: 0% | IC50 [11]: 240 nM | IC50 [16]: > 20000 nM

COc1cc(C(=O)c2cn(-c3ccc(N)cc3)cc2-c2ccccc2F)cc(OC)c1OC
inhibition [10]: 79% | IC50 [11]: 28 nM | IC50 [16]: 590 nM

COc1ccc(-c2cn(-c3ccccc3)cc2C(=O)c2cc(OC)c(OC)c(OC)c2)cc1
inhibition [10]: 42% | IC50 [11]: 70 nM | IC50 [16]: 480 nM

COc1cc(C(=O)c2cn(-c3cccc(C)c3)cc2-c2ccc([N+](=O)[O-])cc2)cc(OC)c1OC
inhibition [10]: 10% | IC50 [11]: 780 nM | IC50 [16]: > 20000 nM

COc1cc(C(=O)c2cn(-c3ccc(N)cc3)cc2-c2ccc([N+](=O)[O-])cc2)cc(OC)c1OC
inhibition [10]: 23% | IC50 [11]: 260 nM | IC50 [16]: 1800 nM

COc1cccc(-c2cn(-c3ccccc3)cc2C(=O)c2cc(OC)c(OC)c(OC)c2)c1
inhibition [10]: 27% | IC50 [11]: 180 nM | IC50 [16]: 450 nM

COc1ccc(-n2cc(C(=O)c3cc(OC)c(OC)c(OC)c3)c(-c3ccccc3)c2)cc1
inhibition [10]: 27% | IC50 [11]: 120 nM | IC50 [16]: 960 nM

COc1cc(C(=O)c2cn(-c3ccc(N)cc3)cc2-c2ccccc2[N+](=O)[O-])cc(OC)c1OC
inhibition [10]: 69% | IC50 [11]: 53 nM | IC50 [16]: 520 nM

COc1cc(C(=O)c2cn(-c3cccc(C)c3)cc2-c2ccccc2[N+](=O)[O-])cc(OC)c1OC
inhibition [10]: 41% | IC50 [11]: 220 nM | IC50 [16]: 1200 nM

COc1cc(C(=O)c2cn(-c3ccc(N)cc3)cc2-c2ccccc2Cl)cc(OC)c1OC
inhibition [10]: 65% | IC50 [11]: 83 nM | IC50 [16]: 710 nM

COc1cc(C(=O)c2cn(-c3cccc(C)c3)cc2-c2ccccc2Cl)cc(OC)c1OC
inhibition [10]: 39% | IC50 [11]: 420 nM | IC50 [16]: 710 nM

COc1cc(C(=O)c2cn(-c3cc(OC)c(OC)c(OC)c3)cc2-c2ccccc2)cc(OC)c1OC
inhibition [10]: 6.5% | IC50 [11]: > 5000 nM | IC50 [16]: > 20000 nM

COc1ccccc1-n1cc(C(=O)c2cc(OC)c(OC)c(OC)c2)c(-c2ccccc2)c1
inhibition [10]: 22% | IC50 [11]: 150 nM | IC50 [16]: 1300 nM

COc1cc(C(=O)c2cn(-c3ccc(F)cc3)cc2-c2ccccc2[N+](=O)[O-])cc(OC)c1OC
inhibition [10]: 46% | IC50 [11]: 38 nM | IC50 [16]: 680 nM

COc1cc(C(=O)c2cn(-c3cccc(C)c3)cc2-c2ccc(N)cc2)cc(OC)c1OC
inhibition [10]: 88% | IC50 [11]: 18 nM | IC50 [16]: 330 nM

COc1cc(C(=O)c2cn(-c3ccc(N)cc3)cc2-c2cccc(N)c2)cc(OC)c1OC
inhibition [10]: 59% | IC50 [11]: 78 nM | IC50 [16]: 870 nM

COc1cc(C(=O)c2cn(-c3cccc(N)c3)cc2-c2ccccc2Cl)cc(OC)c1OC
inhibition [10]: 79% | IC50 [11]: 40 nM | IC50 [16]: 630 nM

COc1cc(C(=O)c2cn(-c3cccc(C)c3)cc2-c2cccc(N)c2)cc(OC)c1OC
inhibition [10]: 64% | IC50 [11]: 130 nM | IC50 [16]: 910 nM
